Results on 5 compounds are retold here after ChEMBL document CHEMBL4414556, “Antiproliferative Acylated Glycerols from New Zealand Propolis” (2019).

What all share (assay type): functional
The test system of assay [1] is KYSE-30. Nature of the assay: Antiproliferative activity against human KYSE-30 cells assessed as cell growth inhibition at 110 uM by MTT assay relative to control. Put shortly:
(§1)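 Cells revived from cryostorage and grown under supplier-recommended conditions with test samples. Working solutions were made in 15% EtOH/Hank's balanced saline at 2 mg/mL solids. Final well concentrations were 110, 55 or 22 μM, and the 5-fluorouracil reference was run at 450, 150 and 50 nM. MTT viability read after incubation, expressed as % proliferation versus a cells-only control, with six replicates.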
For orientation: Tetrazolium assays rely on reduction of a dye to a coloured formazan, in cell work by metabolically active cells.

Assay [2] concerns NCI-N87. Nature of the assay: Antiproliferative activity against human NCI-N87 cells assessed as cell growth inhibition at 22 uM by MTT assay relative to control. In outline: as §1
For assay [3], the system named is NCI-N87. Nature of the assay: Antiproliferative activity against human NCI-N87 cells assessed as cell growth inhibition at 110 uM by MTT assay relative to control. Put shortly: as §1
In assay [4] the test system is DLD-1. Put plainly: Antiproliferative activity against human DLD1 cells assessed as cell growth inhibition at 110 uM by MTT assay relative to control. In outline:
as §1

For assay [5], the system named is DLD-1. Nature of the assay: Antiproliferative activity against human DLD1 cells assessed as cell growth inhibition at 55 uM by MTT assay relative to control. Put shortly: as §1
For assay [6], the system named is KYSE-30. Put plainly: Antiproliferative activity against human KYSE-30 cells assessed as cell growth inhibition at 22 uM by MTT assay relative to control. In outline:
as §1

Assay [7] concerns NCI-N87. Put plainly: Antiproliferative activity against human NCI-N87 cells assessed as cell growth inhibition at 55 uM by MTT assay relative to control. Put shortly: as §1
Assay [8] has as its system KYSE-30. Nature of the assay: Antiproliferative activity against human KYSE-30 cells assessed as cell growth inhibition at 55 uM by MTT assay relative to control. Put shortly: as §1
Assay [9] concerns NCI-N87. Put plainly: Antiproliferative activity against human NCI-N87 cells assessed as cell growth inhibition at 450 nM by MTT assay relative to control. In outline:
(§2)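 Cells revived from cryostorage and cultured under supplier-recommended conditions with test or reference samples. Working solutions at 2 mg/mL solids in 15% EtOH/Hank's balanced saline. 5-Fluorouracil positive control at final well concentrations of 450, 150 and 50 nM. MTT viability read-out after incubation, expressed as percentage proliferation versus cells-only control; six replicates for test and control.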

Assay [10] deals with DLD-1. Put plainly: Antiproliferative activity against human DLD1 cells assessed as cell growth inhibition at 450 nM by MTT assay relative to control. Put shortly:
as §2

Assay [11] deals with KYSE-30. Nature of the assay: Antiproliferative activity against human KYSE-30 cells assessed as cell growth inhibition at 450 nM by MTT assay relative to control. Put shortly: as §2

What is called inhibition is the change of the read-out against control, counted positive when it falls. In the case of `CCCCCCCCCCCC[C@@H](O)CCCC[C@@H](O)CC(=O)OCC(O)COC(C)=O` (stereo not given in full), the inhibition at 110 µM with KYSE-30 [1] was determined as 52%; in the assay with NCI-N87 [3] it was 100%; with DLD-1 [4], 94%. Besides, the results for the inhibition at 22 µM in the assay on NCI-N87 [2] and in the assay on KYSE-30 [6] were 39% and 9%, respectively. In addition, the results for the inhibition at 55 µM in the assay with DLD-1 [5], with NCI-N87 [7] and in the assay with KYSE-30 [8] were 13%, 86% and 50%, respectively.
On to `CCCCCCCCCCCC[C@@H](O)CCCC[C@@H](O)CC(=O)OCC(O)CO` (stereo not given in full), for which the figures for the inhibition at 110 µM with KYSE-30 [1], in the assay with NCI-N87 [3] and in the assay on DLD-1 [4] were 52%, 100% and 80%, respectively.
As for `CCCCCCCCCCCCC[C@@H](O)CCCC[C@@H](O)CC(=O)OCC(O)COC(C)=O` (stereo not given in full), the inhibition at 110 µM worked out at 29% with KYSE-30 [1], 100% in the assay on NCI-N87 [3] and 91% in the assay with DLD-1 [4].
Take `O=c1[nH]cc(F)c(=O)[nH]1` [FLUOROURACIL]: the inhibition at 0.45 µM with NCI-N87 [9] amounted to 8%; with DLD-1 [10] it was 21%; in the assay with KYSE-30 [11], 17%.
Consider `CCCCCCCCCCCCCCCC(=O)OCC(O)CO` (stereo not given) [GLYCEROL MONOPALMITATE], for which the inhibition at 110 µM in the assay with KYSE-30 [1] worked out at 75%; in the assay on NCI-N87 [3], 100%; in the assay on DLD-1 [4], 72%.
